These results are taken from ChEMBL document CHEMBL1145845, “Acetogenins as selective inhibitors of the human ovarian 1A9 tumor cell line” (2003).

Converted amounts (≈) assume the structure as drawn. The source made the active and inactive calls.

In general, Inhibition refers to the relative decrease from the control value, in per cent. Read a high Inhibition as a response far below the control. By inhibition is commonly meant the change of the read-out against control, counted positive when it falls.

In assay [1] the test system is MCF7. The experiment in a line: Effective dose required for inhibitory activity against MCF-7 human tumor cell line. The assay is classed as functional. The settings on record: read-out: ED50 (the source's name). Summed up: (§1)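 Human tumor lines were grown in RPMI-1640 with 25 mM HEPES, 0.25% sodium bicarbonate, 10% FBS and 100 µg/mL kanamycin. KB-VIN is a vincristine-resistant KB subline, and PTX10 is a 1A9 subline with mutated β-tubulin. Trypsinized cells (1500–7500/well) got compound from DMSO stock for 3 days continuous. Cells were fixed with cold 50% TCA, stained with 0.4% SRB, and read at 562 nm. ED50 is the 50% growth-reduction concentration; not active means ≤5% inhibition at the top concentration.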

The subject of assay [2] is KB. In words: Effective dose required for inhibitory activity against KB human tumor cell line. The settings on record: read-out: ED50 (the source's name). The assay is classed as functional. An outline of the steps: as §1
Assay [3] has as its system CAKI-1. In words: Effective dose required for inhibitory activity against CAK1 human tumor cell line; Not active. The assay is classed as functional, cell-based. An outline of the steps: as §1
Assay [4] concerns 1A9. The experiment in a line: Percent inhibition against 1A9 human tumor cell line at >10 ug/mL. The format is functional.
Assay [5] concerns SK-MEL-2. In words: Effective dose required for inhibitory activity against SK-MEL-2 human tumor cell line; Not active. The format is functional, cell-based. An outline of the steps:
as §1

Assay [6] concerns A549. The experiment in a line: Effective dose required for inhibitory activity against A549 human tumor cell line; Not active. The assay is classed as functional, cell-based. Summed up: as §1
The subject of assay [7] is HOS. In words: Effective dose required for inhibitory activity against HOS human tumor cell line; Not active. The format is functional, cell-based. An outline of the steps: as §1
Assay [8] has as its system HCT-8. The experiment in a line: Effective dose required for inhibitory activity against HCT-8 human tumor cell line. The assay is classed as functional. The conditions noted are these: read-out: ED50 (the source's name). Summed up:
as §1

The test system of assay [9] is 1A9/ptx-10. In words: Percent inhibition against PTX10 human tumor cell line at >10 ug/mL. The assay is classed as functional.
The test system of assay [10] is KB. In words: Effective dose required for inhibitory activity against KB-VIN human tumor cell line. The assay is classed as functional. The conditions noted are these: read-out: ED50 (the source's name). An outline of the steps: as §1
Assay [11] concerns PC-3. The experiment in a line: Effective dose required for inhibitory activity against PC-3 human tumor cell line. The assay is classed as functional. The conditions noted are these: read-out: ED50 (the source's name). Summed up: as §1
The test system of assay [12] is A549. In words: Effective dose required for inhibitory activity against A549 human tumor cell line. The settings on record: read-out: ED50 (the source's name). The format is functional. An outline of the steps: as §1
For assay [13], the system named is 1A9. The experiment in a line: Effective dose required for inhibitory activity against 1A9 human tumor cell line. The conditions noted are these: read-out: ED50 (the source's name). The format is functional. Summed up: as §1
Assay [14] relates to PC-3. In words: Effective dose required for inhibitory activity against PC-3 human tumor cell line; Not active. The assay is classed as functional, cell-based. An outline of the steps: as §1
The subject of assay [15] is HOS. The experiment in a line: Effective dose required for inhibitory activity against HOS human tumor cell line. The format is functional. The settings on record: read-out: ED50 (the source's name). An outline of the steps: as §1
Assay [16] has as its system CAKI-1. The experiment in a line: Effective dose required for inhibitory activity against CAK1 human tumor cell line. The assay is classed as functional. The conditions noted are these: read-out: ED50 (the source's name). An outline of the steps: as §1
Assay [17] relates to SK-MEL-2. In words: Effective dose required for inhibitory activity against SK-MEL-2 human tumor cell line. The format is functional. The settings on record: read-out: ED50 (the source's name). An outline of the steps:
as §1

Assay [18] has as its system 1A9. In words: Percent inhibition against 1A9 human tumor cell line at 0.10 ug/mL. The assay is classed as functional. Summed up: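 Human ovarian 1A9 cells grown in RPMI-1640 with 25 mM HEPES, 0.25% sodium bicarbonate, 10% FBS and 100 µg/mL kanamycin. Freshly trypsinized cells seeded at 1500–7500/well; compound added from DMSO-diluted stock; 3-day continuous exposure. Cells fixed with cold 50% TCA, stained with 0.4% SRB, dye solubilized, A562 read. Percent growth inhibition given where <50% at highest concentration.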

The subject of assay [19] is 1A9/ptx-10. In words: Effective dose required for inhibitory activity against PTX10 human tumor cell line. The assay is classed as functional. The conditions noted are these: read-out: ED50 (the source's name). An outline of the steps:
as §1

In assay [20] the test system is 1A9. The experiment in a line: Percent inhibition against 1A9 human tumor cell line at <0.00008 ug/mL. The format is functional.
Assay [21] has as its system MCF7. In words: Percent inhibition against MCF-7 human tumor cell line at <5 ug/mL. The assay is classed as functional.

On to `CCCCC/C=C\CCC(O)C(O)CCCC[C@@H](O)[C@@H]1CC[C@@H](CCCCCCCCCCCCC2=C[C@H](C)OC2=O)O1` (stereo partly specified), for which the EC50 in assay [1], in [2], in assay [8], in [10] and in [11] was greater than 20 µg/mL each time. For the same molecule, the NA result in [3], in [5], in [6] and in [7] was “inactive” throughout. The Inhibition in assay [4] is 39%; in [9], 13%.

`CCCCCCCCCCCC[C@@H](O)[C@H]1CC[C@H]([C@H](O)CCCCCCCCCCCCC2=C[C@H](C)OC2=O)O1` [REL-SOLAMIN]: the EC50 was greater than 20 µg/mL in [12]; greater than 20 µg/mL in assay [1]; greater than 20 µg/mL in assay [2]; 7.8 µg/mL (≈ 13.8 µM) in assay [13]; greater than 20 µg/mL in [8]; greater than 20 µg/mL in assay [10]. In addition, in assay [15], the EC50 was greater than 20 µg/mL. Moreover, the NA entry in [3], in assay [5] and in [14] was “inactive” in each case. The Inhibition in assay [9] was 18%.

Regarding `CCCCCCCCCCCC[C@@H](O)[C@H]1CC[C@H]([C@H](O)CCCCCCCCCC[C@@H](O)CC2=C[C@H](C)OC2=O)O1` [MURISOLIN], the EC50 in [1] was greater than 20 µg/mL; in [2], greater than 20 µg/mL; in assay [13], 0.96 µg/mL (≈ 1.65 µM); in assay [16], greater than 20 µg/mL; in assay [8], greater than 20 µg/mL; in [10], greater than 20 µg/mL. Also, the EC50 in assay [17] and in assay [11] was greater than 20 µg/mL in each case. Also, the NA entry in [6] and in assay [7] was “inactive” each time. In [9], the Inhibition was found to be 21%.

For the molecule `CCCCCCCCC[C@H](O)[C@@H]1CC[C@H]([C@H]2CC[C@@H](CCCCCCCCCC[C@H](O)CC3=C[C@H](C)OC3=O)O2)O1`, the EC50 in assay [12], in assay [1], in assay [2], in assay [8], in [10] and in assay [11] was greater than 20 µg/mL throughout. The EC50 in [15] is greater than 20 µg/mL. For the same molecule, the NA result in assay [3] and in assay [5] was “inactive” each time. In assay [18], this molecule came in with an inhibition at 0.1 µg/mL of 47%. In [9], this molecule came in with an Inhibition of 23%.

Take `CCCCCCCCCC[C@@H](O)[C@@H]1CC[C@@H]([C@@H]2CC[C@@H]([C@H](O)CCCCCCCCCC(O)CC3=CC(C)OC3=O)O2)O1` (stereo partly specified) [BULLATACIN]: the EC50 turned out to be 13.3 µg/mL (≈ 21.8 µM) in assay [12]; 8.4 µg/mL (≈ 13.8 µM) in assay [1]; 10 µg/mL (≈ 16.4 µM) in assay [2]; 16.8 µg/mL (≈ 27.6 µM) in assay [16]; 14.9 µg/mL (≈ 24.5 µM) in assay [8]; 8 µg/mL (≈ 13.1 µM) in [19]. The EC50 in assay [10] is 16.1 µg/mL (≈ 26.4 µM); in [17] it was 17.1 µg/mL (≈ 28.1 µM); in assay [11] it was 14.3 µg/mL (≈ 23.5 µM); in [15], 11.9 µg/mL (≈ 19.5 µM). Further, the Inhibition in [20] is 55%.

With `CCCCCCCCCCCC[C@@H](O)[C@H]1CC[C@H]([C@H](O)CCCCCC(O)CCCC[C@@H](O)CC2=C[C@H](C)OC2=O)O1` (stereo partly specified), the EC50 in [12] was found to be 12 µg/mL (≈ 20.1 µM); in assay [2], 11.8 µg/mL (≈ 19.8 µM); in assay [13], 0.5 µg/mL (≈ 0.838 µM); in assay [16], 16.3 µg/mL (≈ 27.3 µM); in [8], 14.2 µg/mL (≈ 23.8 µM); in assay [19], 9.3 µg/mL (≈ 15.6 µM). The EC50 was 17 µg/mL (≈ 28.5 µM) in assay [10], 13.1 µg/mL (≈ 21.9 µM) in assay [17], 7.8 µg/mL (≈ 13.1 µM) in assay [11] and 13.1 µg/mL (≈ 21.9 µM) in assay [15]. In assay [21], the Inhibition came to 57%.
